Laboratory results: ChEMBL document CHEMBL1125797, “Synthesis, characterization and myocardial uptake of cationic bis(arene)technetium(I) complexes” (J Med Chem, 1991)

Tests used:
Rattus norvegicus [1] = test: Biodistribution of compound in rat gonads at 90 min after intravenous administration; format: ADME, organism-based, Gonad; conditions: in vivo, 1.5 h
How it was run: (§1)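 Time course in Sprague-Dawley rats after lateral tail-vein injection of the 99mTc complex in normal saline (~12.5 μCi/mL) at ~25 μCi/kg. Tissues were sampled at the stated times, washed with saline, blotted, weighed and γ-counted to give percent injected dose per g. Values are averages of male and female rats.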

Rattus norvegicus [2] = test: Biodistribution of compound in rat bone at 90 min after intravenous administration; format: ADME, organism-based, Bone element; conditions: in vivo, 1.5 h; how it was run: as §1
Rattus norvegicus [3] = test: Biodistribution of compound in rat heart at 1440 min after intravenous administration; format: ADME, organism-based; conditions: in vivo, 24 h; how it was run: as §1
Rattus norvegicus [4] = test: Biodistribution of compound in rat lungs at 360 min after intravenous administration; format: ADME, organism-based, Lung; conditions: in vivo, 6 h
How it was run: (§2)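 Rats received the 99mTc complex in normal saline (~12.5 μCi/mL) by lateral tail vein injection at ~25 μCi/kg and were killed by cervical dislocation at the stated time. Tissues were washed with saline, blotted, weighed and γ-counted to give percent injected dose/g. Time-course values are averages of male and female rats.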

Rattus norvegicus [5] = test: Biodistribution of compound in rat eye at 45 min after intravenous administration; format: ADME, organism-based; conditions: in vivo, 0.75 h; how it was run: as §1
Rattus norvegicus [6] = test: Biodistribution of compound in rat bone at 180 min after intravenous administration; format: ADME, organism-based, Bone element; conditions: in vivo, 3 h; how it was run: as §1
Rattus norvegicus [7] = test: Biodistribution of compound in rat heart after 5 min of administration; format: ADME, organism-based; conditions: in vivo
How it was run: (§3)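 Female Sprague-Dawley rats (150–200 g) received the 99mTc complex in normal saline (~12.5 μCi/mL) via a lateral tail vein at ~25 μCi/kg. They were killed by cervical dislocation 5 min after injection. Tissues were washed with saline, blotted, weighed and γ-counted, and the read-out was percent injected dose per g tissue.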

Rattus norvegicus [8] = test: Biodistribution of compound in rat blood at 1440 min after intravenous administration; format: ADME, organism-based; conditions: in vivo, 24 h; how it was run: as §1
Rattus norvegicus [9] = test: Biodistribution of compound in rat eye at 180 min after intravenous administration; format: ADME, organism-based; conditions: in vivo, 3 h; how it was run: as §1
Rattus norvegicus [10] = test: Biodistribution of compound in rat eye at 5 min after intravenous administration; format: ADME, organism-based; conditions: in vivo; how it was run: as §1
Rattus norvegicus [11] = test: Biodistribution of compound in rat blood after 5 min of administration; format: ADME, organism-based; conditions: in vivo; how it was run: as §3
[12] = The compound was tested for the plasma binding in human; format: ADME, cell-free
How it was run: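 Fresh heparinized human plasma (1.0 mL, obtained daily) was spiked with 0.02 mL test solution and incubated about 15 min. Duplicate samples went through saline-equilibrated Sephadex G-25 desalting columns by centrifugation. Eluate and gel were γ-counted for 1 min or to 1% σ error. % bound = net cpm eluate / net cpm (eluate + gel) × 100.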

Rattus norvegicus [13] = test: Biodistribution of compound in rat urine at 1440 min after intravenous administration; format: ADME, organism-based; conditions: in vivo, 24 h; how it was run: as §2
Rattus norvegicus [14] = test: Biodistribution of compound in rat blood at 45 min after intravenous administration; format: ADME, organism-based; conditions: in vivo, 0.75 h; how it was run: as §1
Rattus norvegicus [15] = test: Biodistribution of compound in rat bone marrow at 180 min after intravenous administration; format: ADME, organism-based; conditions: in vivo, 3 h; how it was run: as §1
Rattus norvegicus [16] = test: Biodistribution of compound in rat bone marrow at 90 min after intravenous administration; format: ADME, organism-based; conditions: in vivo, 1.5 h; how it was run: as §1
Rattus norvegicus [17] = test: Biodistribution of compound in rat liver at 90 min after intravenous administration; format: ADME, organism-based; conditions: in vivo, 1.5 h; how it was run: as §2
Rattus norvegicus [18] = test: Biodistribution of compound in rat kidney at 45 min after intravenous administration; format: ADME, organism-based; conditions: in vivo, 0.75 h; how it was run: as §1
Rattus norvegicus [19] = test: Biodistribution of compound in rat feces at 1440 min after intravenous administration; format: ADME, organism-based; conditions: in vivo, 24 h
Rattus norvegicus [20] = test: Biodistribution of compound in rat eye at 360 min after intravenous administration; format: ADME, organism-based; conditions: in vivo, 6 h; how it was run: as §1
Rattus norvegicus [21] = test: Biodistribution of compound in rat lungs at 45 min after intravenous administration; format: ADME, organism-based, Lung; conditions: in vivo, 0.75 h; how it was run: as §2
Rattus norvegicus [22] = test: Biodistribution of compound in rat muscle at 5 min after intravenous administration; format: ADME, organism-based, Muscle tissue; conditions: in vivo; how it was run: as §2
Rattus norvegicus [23] = test: Biodistribution of compound in rat gonads at 1440 min after intravenous administration; format: ADME, organism-based, Gonad; conditions: in vivo, 24 h; how it was run: as §1
Rattus norvegicus [24] = test: Biodistribution of compound in rat lung after 5 min of administration; format: ADME, organism-based; conditions: in vivo; how it was run: as §2
Rattus norvegicus [25] = test: Biodistribution of compound in rat blood at 90 min after intravenous administration; format: ADME, organism-based; conditions: in vivo, 1.5 h; how it was run: as §1
Rattus norvegicus [26] = test: Biodistribution of compound in rat muscle at 90 min after intravenous administration; format: ADME, organism-based, Muscle tissue; conditions: in vivo, 1.5 h; how it was run: as §2
Rattus norvegicus [27] = test: Biodistribution of compound in rat kidney at 1440 min after intravenous administration; format: ADME, organism-based; conditions: in vivo, 24 h; how it was run: as §1
Rattus norvegicus [28] = test: Biodistribution of compound in rat heart at 90 min after intravenous administration; format: ADME, organism-based; conditions: in vivo, 1.5 h; how it was run: as §1
Rattus norvegicus [29] = test: Biodistribution of compound in rat gonads at 180 min after intravenous administration; format: ADME, organism-based, Gonad; conditions: in vivo, 3 h; how it was run: as §1
Rattus norvegicus [30] = test: Biodistribution of compound in rat blood at 180 min after intravenous administration; format: ADME, organism-based; conditions: in vivo, 3 h; how it was run: as §1
Rattus norvegicus [31] = test: Biodistribution of compound in rat gonads at 360 min after intravenous administration; format: ADME, organism-based, Gonad; conditions: in vivo, 6 h; how it was run: as §1
Rattus norvegicus [32] = test: Biodistribution of compound in rat liver at 45 min after intravenous administration; format: ADME, organism-based; conditions: in vivo, 0.75 h; how it was run: as §2
Rattus norvegicus [33] = test: Biodistribution of compound in rat bone marrow at 1440 min after intravenous administration; format: ADME, organism-based; conditions: in vivo, 24 h; how it was run: as §1
Rattus norvegicus [34] = test: Biodistribution of compound in rat muscle at 180 min after intravenous administration; format: ADME, organism-based, Muscle tissue; conditions: in vivo, 3 h; how it was run: as §2
Rattus norvegicus [35] = test: Biodistribution of compound in rat bone marrow at 45 min after intravenous administration; format: ADME, organism-based; conditions: in vivo, 0.75 h; how it was run: as §1
Rattus norvegicus [36] = test: Biodistribution of compound in rat gonads at 5 min after intravenous administration; format: ADME, organism-based, Gonad; conditions: in vivo; how it was run: as §1
Rattus norvegicus [37] = test: Biodistribution of compound in rat feces at 360 min after intravenous administration; format: ADME, organism-based; conditions: in vivo, 6 h

Substance: Bis(1,3,5-trimethylbenzene)technetium
- Dose/g (Rattus norvegicus [1]): 0.067 % dose
- Dose/g (Rattus norvegicus [2]): 1.4 % dose/organ
- Dose/g (Rattus norvegicus [3]): 0.77 % dose
- Dose/g (Rattus norvegicus [4]): 0.34 % dose/organ
- Dose/g (Rattus norvegicus [5]): 0.028 % dose
- Dose/g (Rattus norvegicus [6]): 1.5 % dose/organ
- Dose/g (Rattus norvegicus [7]): 1.9%
- Dose/ml (Rattus norvegicus [8]): 0.13 % dose
- Dose/g (Rattus norvegicus [9]): 0.016 % dose
- Dose/g (Rattus norvegicus [10]): 0.041 % dose
- Dose/g (Rattus norvegicus [11]): 0.096%
- Plasma binding [12]: 21%
- Dose/ml (Rattus norvegicus [13]): 26 % dose
- Dose/ml (Rattus norvegicus [14]): 1.24 % dose
- Dose/g (Rattus norvegicus [15]): 0.13 % dose/organ
- Dose/g (Rattus norvegicus [16]): 0.13 % dose/organ
- Dose/g (Rattus norvegicus [17]): 3.6 % dose/organ
- Dose/g (Rattus norvegicus [18]): 5.8 % dose
- Dose/g (Rattus norvegicus [19]): 36.2 % dose
- Dose/g (Rattus norvegicus [20]): 0.019 % dose
- Dose/g (Rattus norvegicus [21]): 0.86 % dose/organ
- Dose/g (Rattus norvegicus [22]): 30 % dose/organ
- Dose/g (Rattus norvegicus [23]): 0.018 % dose
- Dose/g (Rattus norvegicus [24]): 0.82%
- Dose/ml (Rattus norvegicus [25]): 1.02 % dose
- Dose/g (Rattus norvegicus [26]): 25 % dose/organ
- Dose/g (Rattus norvegicus [27]): 0.4 % dose
- Dose/g (Rattus norvegicus [28]): 1.17 % dose
- Dose/g (Rattus norvegicus [29]): 0.055 % dose
- Dose/ml (Rattus norvegicus [30]): 0.67 % dose
- Dose/g (Rattus norvegicus [31]): 0.05 % dose
- Dose/g (Rattus norvegicus [32]): 3.1 % dose
- Dose/g (Rattus norvegicus [33]): 0.02 % dose/organ
- Dose/g (Rattus norvegicus [34]): 30 % dose/organ
- Dose/g (Rattus norvegicus [35]): 0.36 % dose/organ
- Dose/g (Rattus norvegicus [36]): 0.1 % dose
- Dose/g (Rattus norvegicus [37]): 0.4 % dose
